According to ChEMBL document CHEMBL1132429, “Design and synthesis of lipophilic phosphoramidate d4T-MP prodrugs expressing high potency against HIV in cell culture: structural determinants for in vitro activity and QSAR” (J Med Chem, 1999):

Experiments:
[1] = Partition coefficient (logD7.0); assay type: physicochemical; settings: octanol/water, pH 7
How it was run: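 Compound (2 μmol) was dissolved in 1-octanol (10 mL) and read by UV at 265 nm. Equal volumes of this solution and pH 7.0 phosphate buffer were stirred 5 min at 25 °C, then allowed to separate for 5 min. Octanol-phase absorbance at 265 nm was divided by that of the original octanol solution. Each experiment was done at least in triplicate.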

[2] = test system: CCRF-CEM; assay: Cytostatic concentration required to inhibit CEM/0 cells proliferation by 50%; assay type: functional; settings: Homo sapiens
[3] = test system: Human immunodeficiency virus 1; assay: Concentration required to protect CEM/0 cells against the cytopathicity of HIV-1 by 50%; assay type: functional, organism-based; settings: Human immunodeficiency virus 1, CCRF-CEM
How it was run: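 CEM/0 or CEM/TK⁻ cells at 250,000 cells/mL were infected with HIV-1 (~20 CCID₅₀/mL) or HIV-2 (~100 CCID₅₀/mL). Cells were mixed with an equal volume of diluted compound and incubated 4 days at 37 °C, then scored for giant cell formation. EC₅₀ is the concentration (μM) giving 50% inhibition of HIV-induced cytopathicity. Values are the mean of 2–4 independent experiments.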

[4] = test system: Human immunodeficiency virus 1; assay: Ratio CC50/EC50 for HIV-1 in CEM/0 cells; assay type: functional
[5] = test system: Human immunodeficiency virus 2; assay: Concentration required to protect CEM/0 cells against the cytopathicity of HIV-2 by 50%; settings: Human immunodeficiency virus 2, CCRF-CEM
[6] = test system: Human immunodeficiency virus 2; assay: Concentration required to protect CEM/TK cells against the cytopathicity of HIV-2 by 50%; settings: Human immunodeficiency virus 2, CEM-TK(-)

Compound | logD [1] | EC50 [3] [nM] | EC50 [5] [nM] | EC50 [6] [nM] | CC50 [2] [nM] | Selectivity index [4]
COC(=O)C(C)NP(=O)(OC[C@@H]1C=C[C@H](n2cc(C)c(=O)[nH]c2=O)O1)Oc1ccccc1 (stereo partly specified) | 1.04 | 75 | 75 | 75 | > 100000 | >1333
COC(=O)C(C)NP(=O)(OC[C@@H]1C=C[C@H](n2cc(C)c(=O)[nH]c2=O)O1)Oc1cccc(F)c1 (stereo partly specified) | 1.08 | 18 | 35 | 65 | 30000 | 1667
COC(=O)C(C)NP(=O)(OC[C@@H]1C=C[C@H](n2cc(C)c(=O)[nH]c2=O)O1)Oc1ccc(C(F)(F)F)cc1 (stereo partly specified) | 1.77 | 10 | 10 | 18 | 13000 | 1300
COC(=O)C(C)NP(=O)(OC[C@@H]1C=C[C@H](n2cc(C)c(=O)[nH]c2=O)O1)Oc1ccc([N+](=O)[O-])cc1 (stereo partly specified) | 0.9 | 130 | 190 | 90 | 73000 | 562
COC(=O)C(C)NP(=O)(OC[C@@H]1C=C[C@H](n2cc(C)c(=O)[nH]c2=O)O1)Oc1cccc(I)c1 (stereo partly specified) | 1.78 | 8 | 7 | 16 | 25000 | 3125
COC(=O)C(C)NP(=O)(OC[C@@H]1C=C[C@H](n2cc(C)c(=O)[nH]c2=O)O1)Oc1cccc(Cl)c1 (stereo partly specified) | 1.42 | 25 | 57 | 40 | 26000 | 1040
COC(=O)C(C)NP(=O)(OC[C@@H]1C=C[C@H](n2cc(C)c(=O)[nH]c2=O)O1)Oc1ccc(F)cc1 (stereo partly specified) | 1.1 | 53 | 60 | 22 | 26000 | 490
COC(=O)C(C)NP(=O)(OC[C@@H]1C=C[C@H](n2cc(C)c(=O)[nH]c2=O)O1)Oc1ccc(Cl)cc1 (stereo partly specified) | 1.43 | 5 | 7 | 6 | 11000 | 2200
COC(=O)C(C)NP(=O)(OC[C@@H]1C=C[C@H](n2cc(C)c(=O)[nH]c2=O)O1)Oc1ccc(C#N)cc1 (stereo partly specified) | 0.91 | 150 | 130 | 90 | 60000 | 400
COC(=O)C(C)NP(=O)(OC[C@@H]1C=C[C@H](n2cc(C)c(=O)[nH]c2=O)O1)Oc1ccc(OC(F)(F)F)cc1 (stereo partly specified) | 1.86 | 14 | 30 | 30 | 34000 | 2429
COC(=O)C(C)NP(=O)(OC[C@@H]1C=C[C@H](n2cc(C)c(=O)[nH]c2=O)O1)Oc1ccc(C)cc1 (stereo partly specified) | 1.19 | 40 | 50 | 25 | 34000 | 850
COC(=O)C(C)NP(=O)(OC[C@@H]1C=C[C@H](n2cc(C)c(=O)[nH]c2=O)O1)Oc1ccccc1Cl (stereo partly specified) | 1.37 | 18 | 29 | 65 | 47000 | 2611
COC(=O)C(C)NP(=O)(OC[C@@H]1C=C[C@H](n2cc(C)c(=O)[nH]c2=O)O1)Oc1cccc(C(F)(F)F)c1 (stereo partly specified) | 1.57 | 13 | 13 | 5.4 | 14000 | 1077
COC(=O)C(C)NP(=O)(OC[C@@H]1C=C[C@H](n2cc(C)c(=O)[nH]c2=O)O1)Oc1ccc(Br)cc1 (stereo partly specified) [STAMPIDINE] | 1.6 | 9 | 16 | 18 | 17000 | 1889

Continued by falling EC50 [3], values first:

logD [1] | EC50 [3] [nM] | EC50 [5] [nM] | EC50 [6] [nM] | Compound | CC50 [2] [nM] | Selectivity index [4]
-0.59 | 651 | 770 | 33000 | Cc1cn([C@H]2C=C[C@@H](CO)O2)c(=O)[nH]c1=O [STAVUDINE] | – | 267
0.9 | 110 | 100 | 50 | COC(=O)C(C)NP(=O)(OC[C@@H]1C=C[C@H](n2cc(C)c(=O)[nH]c2=O)O1)Oc1ccc(C(C)=O)cc1 (stereo partly specified) | 40000 | 363
0.92 | 80 | 90 | 45 | COC(=O)C(C)NP(=O)(OC[C@@H]1C=C[C@H](n2cc(C)c(=O)[nH]c2=O)O1)Oc1cccc(C(C)=O)c1 (stereo partly specified) | 50000 | 625
1.09 | 57 | 53 | 47 | COC(=O)C(C)NP(=O)(OC[C@@H]1C=C[C@H](n2cc(C)c(=O)[nH]c2=O)O1)Oc1ccc(OC)cc1 (stereo partly specified) | 35000 | 614
1.01 | 25 | 22 | 25 | COC(=O)c1ccc(OP(=O)(NC(C)C(=O)OC)OC[C@@H]2C=C[C@H](n3cc(C)c(=O)[nH]c3=O)O2)cc1 (stereo partly specified) | 31000 | 1240
2.15 | 16 | 30 | 30 | COC(=O)C(C)NP(=O)(OC[C@@H]1C=C[C@H](n2cc(C)c(=O)[nH]c2=O)O1)Oc1ccc(Cl)c(Cl)c1 (stereo partly specified) | 21000 | 1313
1.64 | 15 | 16 | 14 | COC(=O)C(C)NP(=O)(OC[C@@H]1C=C[C@H](n2cc(C)c(=O)[nH]c2=O)O1)Oc1cccc(Br)c1 (stereo partly specified) | 13000 | 867
1.93 | 13 | 15 | 29 | COC(=O)C(C)NP(=O)(OC[C@@H]1C=C[C@H](n2cc(C)c(=O)[nH]c2=O)O1)Oc1ccc(I)cc1 (stereo partly specified) | 15000 | 1154
